Test results: ChEMBL document CHEMBL1154571, “A cytotoxic sesquiterpene caffeate from the liverwort Bazzanianovae-zelandiae” (2000)
Values after ≈ are worked out from the molar mass of the structure shown.

Columns and labels:
Format in all cases: functional
P388 [1] = assay: Cytotoxicity against mouse P388 cells after 72 hrs by MTT assay
How it was run: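 P-388D1 murine leukemia cells (ATCC CCL 46) were incubated 72 h with a two-fold dilution series of sample. Growth was read by MTT tetrazolium staining absorbance. The concentration giving 50% of solvent-control growth was determined. Values are means of replicates. Mitomycin C at 0.06 μg/mL served as positive control.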

P388 [2] = assay: Cytotoxicity against mouse P388 cells at 0.06 ug/mL after 72 hrs by MTT assay; conditions: P388, 72 h, read-out: GI
How it was run: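 Mitomycin C positive control at 0.06 μg/mL on P-388D1 murine leukemia cells (ATCC CCL 46), 72 h incubation. Growth was read by MTT tetrazolium absorbance and expressed as percent inhibition relative to a solvent control.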

[3] = Cytotoxicity against human NCI60 cells
CCRF-CEM = assay: Cytotoxicity against human CCRF-CEM cells
NCI-H522 = assay: Cytotoxicity against human NCI-H522 cells
[4] = Mus musculus, P388, 72 h, read-out: GI50

Compound | GI50 (P388 [1]; [4]) | other results
C=C1CCC2CC1C(C)(C)CC(OC(=O)/C=C/c1ccc(O)c(O)c1)/C=C\2C (stereo unspecified) [BAZZANENEYL CAFFEATE] | 0.9 µg/mL (≈ 2.35 µM) | –
O=C(O)/C=C/c1ccc(O)c(O)c1 [CAFFEIC ACID] | > 25 µg/mL | –
O=C(/C=C/c1ccc(O)c(O)c1)O[C@H](C(=O)O)[C@H](OC(=O)/C=C/c1ccc(O)c(O)c1)C(=O)O [CHICORIC ACID] | > 25 µg/mL | –
CO[C@@]12[C@H](COC(N)=O)C3=C(C(=O)C(C)=C(N)C3=O)N1C[C@@H]1N[C@@H]12 [MITOMYCIN] | – | inhibition of growth at 0.06 µg/mL (P388 [2]): 43%
C[C@@H]1CC[C@@]2(C)[C@H](C)/C(=C/CO)CC[C@@]12C [NAVICULOL] | > 25 µg/mL | –
C[C@@H]1CC[C@@]2(C)[C@H](C)/C(=C\COC(=O)/C=C/c3ccc(O)c(O)c3)CC[C@@]12C [NAVICULYL CAFFEATE] | 0.8 µg/mL (≈ 2.08 µM) | GI50 (P388 [1]): 1.1 µg/mL (≈ 2.86 µM); GI50 [3]: 2.5 µg/mL (≈ 6.5 µM); GI50 (CCRF-CEM): 0.4 µg/mL (≈ 1.04 µM); GI50 (NCI-H522): 0.5 µg/mL (≈ 1.3 µM)
CC(C)=CCOC(=O)/C=C/c1ccc(O)c(O)c1 [PRENYL CAFFEATE] | 6.9 µg/mL (≈ 27.8 µM) | –
